Data set [1] relates to Hepatitis C virus. The data set is described as follows: Inhibition of Hepatitis C virus 1b J4 recombinant NS5B Cdelta 21 RNA dependent RNA polymerase overexpressed in Escherichia coli BL21 (DE3) assessed as [alpha-33P]UTP incorporation by RdRp primer-independent transcription assay. Also on record: species or system Hepatitis C virus subtype 1b. In outline:
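De novo (primer-independent) RdRp assay: 190 nM NS5BΔ21 (1b J4) with 86 nM HCV 3′ UTR template RNA, 0.5 mM each ATP/GTP/CTP, 10 μM UTP plus [α-³³P]UTP, in 20 mM Tris-HCl pH 7.5, 1 mM DTT, 5 mM MgCl₂, 20 mM NaCl. Incubated 2 h at room temperature, stopped with EDTA/tRNA, TCA-precipitated on filters, and scintillation-counted. Quadruplicate.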

Another data set concerns MT4. The experiment in a line: Cytotoxicity against LTR-Luc transfected human MT4 cells […] after 3 days by ATPLite assay. In kind it is cell-based. The note with it: mt4, 72 h, 72 h. Background: In ATP-based viability assays light output follows the ATP content of the culture.
Data set [2] deals with Hepatitis C virus. The data set is described as follows: Inhibition of Hepatitis C virus 1b J4 recombinant NS5B Cdelta 21 RNA dependent RNA polymerase overexpressed in Escherichia coli BL21 (DE3) by RdRp primer-dependent transcription assay. Also on record: species or system Hepatitis C virus subtype 1b.
Data set [3] relates to Hepatitis C virus. The experiment in a line: Antiviral activity against Hepatitis C virus 1b infected in human HuH7 cells assessed as inhibition of viral replication after 3 days by luciferase reporter assay. In kind it is functional, organism-based, Hepacivirus hominis, genotype 1b, Huh-7. The note with it: huh-7. Summed up:
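HCV 1b subgenomic luciferase reporter replicon (clone ET) cells, 2,500 per well, were exposed to a nine-point 1/4 dilution series for 3 days. Replication was read as luciferase activity. Values are means ± SD from 2 to 23 independent experiments run in quadruplicate.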
(In general: Reporter assays use an easily measured gene product as a stand-in for the process of interest.)

Data set [4] is described as follows: Cytotoxicity against CMV-Luc transfected human HuH7 cells after 5 days. It is filed as cell-based, Huh-7. The note with it: huh-7, 120 h, 120 h.
The subject of data set [5] is Hepatitis C virus. The experiment in a line: Non competitive inhibition of Hepatitis C virus 1b J4 recombinant NS5B Cdelta 21 RNA dependent RNA polymerase overexpressed in Escherichia coli BL21 (DE3) in presence of radiolabeled 200 uM GTP.
In data set [6] the test system is Hepatitis C virus. The experiment in a line: Non competitive inhibition of Hepatitis C virus 1b J4 recombinant NS5B Cdelta 21 RNA dependent RNA polymerase overexpressed in Escherichia coli BL21 (DE3) in presence of radiolabeled 20 nM GTP. Also on record: species or system Hepatitis C virus subtype 1b. Summed up: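 Primer-dependent RdRp assay using purified C-terminally truncated NS5BΔ21 (genotype 1b J4) expressed in E. coli BL21(DE3). Enzyme was incubated with a poly(rC)/oligo(rG13) template, radiolabeled GTP at 20 nM, and a range of inhibitor concentrations. IC50 was derived by nonlinear regression of the dose-response curves. The run was done once in quadruplicate, reported as means ± SEM.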

The nature of data set [7]: Inhibition of Gamma-aminobutyric acid type-A (GABAA) receptor by radioligand binding assay. In outline:
(§1)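 Radioligand binding assays for the GABA-A central BZD receptor and the peripheral BZD receptor were run as a single experiment in duplicate.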

Data set [8] has as its system Hepatitis C virus. The data set is described as follows: Ratio of EC50 for Hepatitis C virus 796 infected in HuH7 cells to EC50 for Hepatitis C virus 796 harboring NNI M414Q mutant site in NS5B infected in HuH7 cells. It is filed as functional, Hepacivirus hominis, Huh-7. Summed up:
(§2)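 NS5B NNI-site mutations were introduced into the genotype 1b ET subgenomic luciferase replicon by site-directed mutagenesis. RNA was made by in vitro transcription and tested in a transient-replication assay.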

Data set [9] is described as follows: Cytotoxicity against human HepG2 cells after 72 hrs by resazurin assay. It is filed as cell-based. To be noted: HepG2 cells. Summed up: (§3)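 Cells were tested against eight serial fourfold dilutions for 72 h, at 3,000 cells/well for HEK293T and 4,000 cells/well for HepG2. Viability was read by resazurin staining. Values are means ± SD from two to eight independent experiments in quadruplicate.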
Background: The colour change of resazurin is a common sign of viable cells or microbes.

The nature of data set [10]: Cytotoxicity against human HEK293T cells after 72 hrs by resazurin assay. It is filed as cell-based, HEK-293T. Summed up:
as §3

Data set [11] is described as follows: Cytotoxicity against human MT4 cells after 3 days by ATPLite assay. It is filed as cell-based. To be noted: MT4 cells. In outline:
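MT4 cells, 5,000 per well, were incubated 3 days at 37°C with eight serial fourfold compound dilutions. Cytotoxicity was read as intracellular ATP by ATPlite 1step luminescence. Values are means ± SD from two to eight independent experiments in quadruplicate.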

The subject of data set [12] is Hepatitis C virus. The data set is described as follows: Ratio of EC50 for Hepatitis C virus 796 infected in HuH7 cells to EC50 for Hepatitis C virus 796 harboring NNI Y448A mutant site in NS5B infected in HuH7 cells. It is filed as functional, Hepacivirus hominis, Huh-7. Summed up: as §2
Data set [13] deals with Hepatitis C virus. The experiment in a line: Ratio of EC50 for Hepatitis C virus 796 infected in HuH7 cells to EC50 for Hepatitis C virus 796 harboring NNI C316Y mutant site in NS5B infected in HuH7 cells. It is filed as functional, Hepacivirus hominis, Huh-7. In outline:
as §2

In data set [14] the test system is Hepatitis C virus. The data set is described as follows: Ratio of EC50 for Hepatitis C virus 796 infected in HuH7 cells to EC50 for Hepatitis C virus 796 harboring NNI P495L mutant site in NS5B infected in HuH7 cells. In kind it is functional, Hepacivirus hominis, Huh-7. In outline: as §2
Data set [15] in a line: Cytotoxicity against human HuH7 cells after 5 days by resazurin assay. It is filed as cell-based, Huh-7. To be noted: HuH7 cells. In outline:
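Subconfluent HCV 1b subgenomic replicon cells, 500 per well and grown without G418, were incubated for 5 days with eight serial fourfold compound dilutions. Viability was read by resazurin. Values are means ± SD from two to eight independent experiments in quadruplicate.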

The next data set addresses Translocator protein (Homo sapiens, UniProt P30536). The data set is described as follows: Inhibition of peripheral benzodiazepine BZD receptor by radioligand binding assay. Summed up: as §1
Data set [16] has as its system Hepatitis C virus. The experiment in a line: Ratio of EC50 for Hepatitis C virus 796 infected in HuH7 cells to EC50 for Hepatitis C virus 796 harboring NNI H95R mutant site in NS5B infected in HuH7 cells. It is filed as functional, Hepacivirus hominis, Huh-7. Summed up:
as §2

Data set [17] relates to Hepatitis C virus. The data set is described as follows: Ratio of EC50 for Hepatitis C virus 796 infected in HuH7 cells to EC50 for Hepatitis C virus 796 harboring NNI M423T mutant site in NS5B infected in HuH7 cells. It is filed as functional, Hepacivirus hominis, Huh-7. Summed up:
as §2

The subject of data set [18] is Hepatitis C virus. The experiment in a line: Antiviral activity against Hepatitis C virus infected in cells assessed as log reduction in viral RNA level from baseline at 4500 mg administered BID for 14 days by Replicon Assays. It is filed as functional, Hepacivirus hominis.
In data set [19] the test system is Hepatitis C virus. The experiment in a line: Antiviral activity against Hepatitis C virus infected in cells assessed as log reduction in viral RNA level at 800 mg administered BID for 10 days. It is filed as functional, Hepacivirus hominis.

We go through 4 molecules from ChEMBL document CHEMBL1671641, “1,5-benzodiazepines, a novel class of hepatitis C virus polymerase nonnucleoside inhibitors” (Antimicrob Agents Chemother, 2008).

pEC50, pIC50: −log10 of the molar value. Some results are limits rather than exact numbers.

Chain of Translocator protein (P30536 whole entry): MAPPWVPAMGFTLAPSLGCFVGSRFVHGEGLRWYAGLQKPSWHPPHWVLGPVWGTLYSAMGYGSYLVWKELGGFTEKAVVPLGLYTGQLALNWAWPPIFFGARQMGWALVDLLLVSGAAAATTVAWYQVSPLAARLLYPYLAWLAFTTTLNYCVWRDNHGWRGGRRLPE

A word on the pIC50: it is the IC50 on a negative log10 scale, so that one unit is a factor of ten. The CC50 is the concentration at which the toxic effect on the cells reaches its halfway point. One may read the pEC50 as the EC50 on a negative log10 scale, so that one unit is a factor of ten. As to `CC(=O)N1c2ccccc2NC2=C(C(=O)CC(C)(C)C2)C1c1ccc(OCc2ccccc2)c(Cl)c1` (single isomer, unassigned; 4a), the pIC50 in the data set on Hepatitis C virus [1] is 6.05; with Hepatitis C virus [2], 6.00; in the data set on Hepatitis C virus [5], 5.89; in the data set with Hepatitis C virus [6], 6.00. In addition, the CC50 in the data set on MT4 was 16.4 µM; in data set [4], greater than 32 µM. The pEC50 in the data set on Hepatitis C virus [3] was 5.72.

Regarding `CC(=O)N1c2cccc(O)c2NC2=C(C(=O)CC(C)(C)C2)C1c1ccc(OCc2ccccc2)cc1Cl` (single isomer, unassigned; 7a), the pIC50 in [7] was less than 4.52; in the data set with Hepatitis C virus [1] it was 7.30; in the data set with Hepatitis C virus [2] it was 7.30; at Translocator protein it was less than 4.52. Besides, the “fold change (FC)” value in the data set on Hepatitis C virus [8], with Hepatitis C virus [12], in the data set on Hepatitis C virus [13], in the data set on Hepatitis C virus [14], with Hepatitis C virus [16] and with Hepatitis C virus [17] was 10 in each case. Besides, the CC50 at 72 h was 31.2 µM in data set [9], greater than 25 µM in data set [10] and 56.5 µM in data set [11]. The CC50 in the data set with MT4 worked out at 16.2 µM; in data set [4], 12.8 µM. Further, in the data set on Hepatitis C virus [3], the pEC50 is 5.92. In [15], this molecule returned a CC50 at 120 h of 46.2 µM.

Turning to `[N-]=[N+]=N[C@]1(CO)O[C@@H](n2ccc(N)nc2=O)[C@H](O)[C@@H]1O` [4'-AZIDOCYTIDINE], in the data set with Hepatitis C virus [18], the FC came out at 3.7.

In the case of `CC1CCC(C(=O)N(c2cc(-c3ccccc3)sc2C(=O)[O-])C2CCC(O)CC2)CC1.[Na+]` (stereo unspecified) [VCH-759], in the data set with Hepatitis C virus [19], the FC was 2.5.
